Measurements from different studies.
Lines come from different studies, so protocols differ.
Cell line: HepG2
Read-out: cell growth or viability

Cc1ccc(-c2cc(-c3ccc(Cl)c(F)c3)c3c(=O)[nH]c(=O)[nH]c3n2)cc1 — IC50 (MTT; 48 h): 15.7 µM
COc1cccc2c1C(=O)c1c(O)c3c(c(O)c1C2=O)C[C@@](O)(C(=O)CO)C[C@@H]3O[C@H]1C[C@H](N)[C@H](O)[C@H](C)O1 — IC50 (MTT; 72 h): 0.54 µM
COc1ccc(C2CC(c3ccc(Nc4nnc(-c5ccc(Cl)cc5)c5ccccc45)cc3)=NN2)cc1 (centres unmarked) — IC50 (MTT; 72 h): 0.19 µM
O=C(O)Cc1csc(NC(=O)c2cc3ccccc3[nH]2)n1 — IC50 (MTT; 24 h): 13.9 µM
Cc1ccc(-c2cc(-c3ccc(Cl)c(F)c3)c3c(=O)n(C)c(=O)n(C)c3n2)cc1 — IC50 (MTT; 48 h): 38.8 µM
CN(C)c1cc(NC(=O)Cc2ccccn2)c(O)c2c1C[C@H]1C[C@H]3[C@H](N(C)C)C(O)=C(C(N)=O)C(=O)[C@@]3(O)C(O)=C1C2=O — IC50 (ATP luminescence; 72 h): > 200 µg/mL
Nc1n[nH]c2nc(-c3cccc(O)c3)cc(-c3cc4cc(Cl)ccc4nc3N3CCOCC3)c12 — IC50 (MTT; 72 h): 0.0907 µM
COc1ccc(-c2cc(-c3cc(OC)ccc3OC)c3c(=O)[nH]c(=O)[nH]c3n2)cc1 — IC50 (MTT; 48 h): 13.1 µM
CN(C)c1cc(NC(=O)Cc2cccnn2)c(O)c2c1C[C@H]1C[C@H]3[C@H](N(C)C)C(O)=C(C(N)=O)C(=O)[C@@]3(O)C(O)=C1C2=O — IC50 (ATP luminescence; 72 h): > 200 µg/mL
COc1nc(NCc2cn(-c3ccc(C(=O)Nc4ccc(C(F)(F)F)cc4)cc3)nn2)nc(OC)n1 — IC50 (MTT; 72 h): 0.0651 µM
CN(C)c1cc(NC(=O)Cc2ccn(C)n2)c(O)c2c1C[C@H]1C[C@H]3[C@H](N(C)C)C(O)=C(C(N)=O)C(=O)[C@@]3(O)C(O)=C1C2=O — IC50 (ATP luminescence; 72 h): > 200 µg/mL
COc1ccc(-c2cc(-c3c(OC)cccc3OC)c3c(=O)[nH]c(=O)[nH]c3n2)cc1 — IC50 (MTT; 48 h): 36.5 µM
COc1cccc2c1C(=O)c1c(O)c3c(c(O)c1C2=O)C[C@@](O)(C(=O)CO)C[C@@H]3O[C@H]1C[C@H](N)[C@H](O)[C@H](C)O1 — IC50 (MTT; 24 h): 4.5 µM
CN(C)c1cc(NC(=O)Cc2cccnc2)c(O)c2c1C[C@H]1C[C@H]3[C@H](N(C)C)C(O)=C(C(N)=O)C(=O)[C@@]3(O)C(O)=C1C2=O — IC50 (ATP luminescence; 72 h): > 200 µg/mL
COc1ccc(-c2cc(-c3ccccc3Cl)c3c(=O)n(C)c(=O)n(C)c3n2)cc1 — IC50 (MTT; 48 h): 18.9 µM
CN(C)c1cc(NC(=O)Cc2ccncn2)c(O)c2c1C[C@H]1C[C@H]3[C@H](N(C)C)C(O)=C(C(N)=O)C(=O)[C@@]3(O)C(O)=C1C2=O — IC50 (ATP luminescence; 72 h): > 200 µg/mL
O=C(C=Cc1ccccc1)Nc1cc(-c2ccnc(N3CCC(O)CC3)c2)ccn1 — IC50 (MTT; 72 h): 0.111 µM
CN(C)c1cc(NC(=O)c2ccccc2)c(O)c2c1C[C@H]1C[C@H]3[C@H](N(C)C)C(O)=C(C(N)=O)C(=O)[C@@]3(O)C(O)=C1C2=O — IC50 (ATP luminescence; 72 h): 21.3 µg/mL
Cc1ccc(-c2cc(-c3ccc(N(C)C)cc3)c3c(=O)[nH]c(=O)[nH]c3n2)cc1 — IC50 (MTT; 48 h): 12.1 µM
CCCOc1nc(-c2cccc(O)c2)cc(-c2cc3ccccc3nc2N2CCOCC2)c1C#N — IC50 (MTT; 72 h): 0.269 µM
Cc1ccc(-c2cc(-c3ccc(N(C)C)cc3)c3c(=O)n(C)c(=O)n(C)c3n2)cc1 — IC50 (MTT; 48 h): 14.4 µM
COc1ccc2[nH]c(C(=O)Nc3nc(CC(=O)NO)cs3)cc2c1 — IC50 (MTT; 24 h): 13.3 µM
CN(C)c1cc(NC(=O)Cc2ccccc2)c(O)c2c1C[C@H]1C[C@H]3[C@H](N(C)C)C(O)=C(C(N)=O)C(=O)[C@@]3(O)C(O)=C1C2=O — IC50 (ATP luminescence; 72 h): 63.7 µg/mL
